Test results as given in ChEMBL document CHEMBL4706521, “Synthesis of indole inhibitors of silent information regulator 1 (SIRT1), and their evaluation as cytotoxic agents” (Eur J Med Chem, 2020).
pIC50: −log10 of the molar value.

Columns and labels:
HEK-293T = assay: Cytotoxicity against human HEK293T cells assessed as cell viability measured after 48 hrs by MTT assay; format: cell-based
NCI-H460 = assay: Cytotoxicity against human NCI-H460 cells assessed as cell viability measured after 48 hrs by MTT assay; format: functional, cell-based; conditions: NCI-H460, 48 h
[1] = target: T1, NAD-dependent protein deacetylase sirtuin-2 (Homo sapiens) (UniProt Q8IXJ6); assay: Inhibition of recombinant human SIRT2 expressed in baculovirus infected SF9 cells expression system using RHKK(Ac)W-NH2 as substrate at 10 uM measured after 20 mins by HPLC method
T1 sequence (whole entry): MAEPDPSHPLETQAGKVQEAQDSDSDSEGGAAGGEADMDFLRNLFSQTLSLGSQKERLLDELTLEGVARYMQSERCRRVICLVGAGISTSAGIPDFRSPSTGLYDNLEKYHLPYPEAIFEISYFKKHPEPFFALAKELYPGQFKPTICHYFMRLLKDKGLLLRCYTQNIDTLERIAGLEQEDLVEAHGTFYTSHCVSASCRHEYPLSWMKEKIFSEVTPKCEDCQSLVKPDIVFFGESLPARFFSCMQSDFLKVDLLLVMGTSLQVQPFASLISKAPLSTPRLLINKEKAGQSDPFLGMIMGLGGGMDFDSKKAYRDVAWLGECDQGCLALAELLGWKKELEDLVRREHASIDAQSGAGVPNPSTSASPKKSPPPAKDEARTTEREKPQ
Outline: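 SIRT2 at about 100 nM (nominal) started the reaction, without preincubation, in kit buffer pH 8.0 with 2 mM NAD+ and 250 μM RHKK(Ac)W-NH2. Final DMSO was 1%. Reactions ran 20 min at 37 °C, keeping conversion at 2–8%, and were stopped with TFA. Substrate and product were separated by C18 HPLC (10–50% B gradient) and detected at 220 nm. Peak areas gave % conversion. Results were reported as IC50 (95% CI) or % inhibition (SD), from at least duplicates.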

[2] = target: T2, NAD-dependent protein deacetylase sirtuin-1 (Homo sapiens, UniProt Q96EB6); assay: Inhibition of recombinant human SIRT1 (193 to 741 residues) expressed in Escherichia coli expression system using RHKK(Ac)W-NH2 as substrate measured after 2 hrs by HPLC method
T2 sequence (Q96EB6 whole entry): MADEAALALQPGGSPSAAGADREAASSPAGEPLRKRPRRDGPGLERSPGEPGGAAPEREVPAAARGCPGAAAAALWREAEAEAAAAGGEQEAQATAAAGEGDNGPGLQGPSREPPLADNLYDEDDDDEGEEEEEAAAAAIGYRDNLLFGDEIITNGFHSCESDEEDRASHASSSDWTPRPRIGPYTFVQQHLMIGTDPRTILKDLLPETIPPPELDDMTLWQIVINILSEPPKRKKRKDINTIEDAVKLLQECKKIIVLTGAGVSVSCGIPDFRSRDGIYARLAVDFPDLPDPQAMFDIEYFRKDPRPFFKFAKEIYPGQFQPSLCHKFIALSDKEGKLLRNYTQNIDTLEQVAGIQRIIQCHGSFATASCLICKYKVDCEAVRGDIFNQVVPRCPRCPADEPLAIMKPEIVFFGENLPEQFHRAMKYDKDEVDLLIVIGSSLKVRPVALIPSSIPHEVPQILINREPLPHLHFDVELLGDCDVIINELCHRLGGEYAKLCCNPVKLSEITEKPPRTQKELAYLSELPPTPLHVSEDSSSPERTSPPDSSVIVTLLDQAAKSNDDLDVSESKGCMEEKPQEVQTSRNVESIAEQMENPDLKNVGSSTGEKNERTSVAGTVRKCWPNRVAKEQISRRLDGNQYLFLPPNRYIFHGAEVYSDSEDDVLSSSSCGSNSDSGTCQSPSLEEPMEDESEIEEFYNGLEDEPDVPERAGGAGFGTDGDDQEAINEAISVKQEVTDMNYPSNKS

HT-29 = assay: Cytotoxicity against human HT-29 cells assessed as cell viability measured after 48 hrs by MTT assay; format: functional, cell-based; conditions: HT-29, 48 h
Outline: (§1)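 Cells were seeded at 5×10^4 cells/mL and allowed to adhere for 24 h. Compounds in DMSO were tested at final 0.01, 0.1, 1, 10 and 100 μM for 48 h. MTT was then added, followed by isopropanol-HCl. OD was read at 570/630 nm, and IC50 was calculated from OD.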

HUVEC = assay: Cytotoxicity against human HUVEC cells assessed as cell viability measured after 48 hrs by MTT assay; format: cell-based; outline: as §1
HepG2 = assay: Cytotoxicity against human HepG2 cells assessed as cell viability measured after 48 hrs by MTT assay; format: functional, cell-based; conditions: HepG2, 48 h
A549 = assay: Cytotoxicity against human A549 cells assessed as cell viability measured after 48 hrs by MTT assay; format: functional, cell-based; conditions: A549, 48 h; outline: as §1
K562 = assay: Cytotoxicity against human K562 cells assessed as cell viability measured after 48 hrs by MTT assay; format: functional, cell-based; conditions: K562, 48 h
Outline: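 Cells were seeded at 5×10^4 cells/mL and kept in suspension 2 h before dosing. Compounds were added from DMSO at final 0.01–100 μM (tenfold series) for 48 h. MTT was applied, then isopropanol-HCl, with OD read at 490 and 630 nm. IC50 was obtained from OD.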

MCF7 = assay: Cytotoxicity against human MCF7 cells assessed as cell viability measured after 48 hrs by MTT assay; format: functional, cell-based; conditions: MCF7, 48 h
HCT-116 = assay: Cytotoxicity against human HCT-116 cells assessed as cell viability measured after 48 hrs by MTT assay; format: functional, cell-based; conditions: HCT-116, 48 h
[3] = target: T3, NAD-dependent protein deacetylase sirtuin-2 (Homo sapiens, UniProt Q8IXJ6); assay: Inhibition of recombinant human SIRT2 expressed in baculovirus infected SF9 cells expression system using RHKK(Ac)W-NH2 as substrate measured after 20 mins by HPLC method
T3 sequence (Q8IXJ6 whole entry): T1 sequence (whole entry)

Q: With `CCc1c(CC(N)=O)[nH]c2ccc(Cl)cc12` as the compound, how does the pIC50 (HEK-293T) read?
A: 4.11

Q: And the pIC50 (NCI-H460)?
A: 4.15

Q: What about the inhibition [1] of the same compound?
A: -5.5%

Q: What about the pIC50 [2] of the same compound?
A: 4.85

Q: What about the pIC50 (HT-29) of the same compound?
A: < 4.00

Q: And the pIC50 (HUVEC)?
A: 4.24

Q: What about the pIC50 (HepG2) of the same compound?
A: < 4.00

Q: And the pIC50 (A549)?
A: < 4.00

Q: What about the pIC50 (K562) of the same compound?
A: 4.06

Q: And the pIC50 (MCF7)?
A: < 4.00

Q: What about the pIC50 (HCT-116) of the same compound?
A: 4.28

Q: How did the pIC50 (HEK-293T) turn out when `NC(=O)Cc1cc2cc(Cl)ccc2[nH]1` was run?
A: < 4.00

Q: And the pIC50 (NCI-H460)?
A: < 4.00

Q: What about the inhibition [1] of the same compound?
A: 1.7%

Q: And the pIC50 [2]?
A: 4.05

Q: And the pIC50 (HT-29)?
A: < 4.00

Q: And the pIC50 (HUVEC)?
A: < 4.00

Q: What about the pIC50 (HepG2) of the same compound?
A: < 4.00

Q: And the pIC50 (A549)?
A: < 4.00

Q: What about the pIC50 (K562) of the same compound?
A: < 4.00

Q: What about the pIC50 (MCF7) of the same compound?
A: < 4.00

Q: What about the pIC50 (HCT-116) of the same compound?
A: < 4.00

Q: How did the pIC50 (HEK-293T) turn out when `NC(=O)Cc1[nH]c2ccc(Cl)cc2c1CC(N)=O` was run?
A: < 4.00

Q: What about the pIC50 (NCI-H460) of the same compound?
A: < 4.00

Q: And the pIC50 [2]?
A: < 4.00

Q: What about the pIC50 (HT-29) of the same compound?
A: < 4.00

Q: And the pIC50 (HUVEC)?
A: < 4.00

Q: What about the pIC50 (HepG2) of the same compound?
A: < 4.00

Q: What about the pIC50 (A549) of the same compound?
A: < 4.00

Q: What about the pIC50 (K562) of the same compound?
A: < 4.00

Q: And the pIC50 (MCF7)?
A: < 4.00

Q: And the pIC50 (HCT-116)?
A: < 4.00

Q: How did the pIC50 (HEK-293T) turn out when `CC[C@@]1(O)C(=O)OCc2c1cc1n(c2=O)Cc2cc3ccccc3nc2-1` [CAMPTOTHECIN] was run?
A: 5.25

Q: What about the pIC50 (NCI-H460) of the same compound?
A: 6.92

Q: And the pIC50 (HT-29)?
A: < 4.00

Q: And the pIC50 (HUVEC)?
A: > 8.00

Q: What about the pIC50 (HepG2) of the same compound?
A: 7.40

Q: What about the pIC50 (A549) of the same compound?
A: 5.81

Q: What about the pIC50 (K562) of the same compound?
A: 6.49

Q: What about the pIC50 (MCF7) of the same compound?
A: 5.78

Q: What about the pIC50 (HCT-116) of the same compound?
A: 7.30

Q: How did the pIC50 [3] turn out when `NC(=O)Cc1[nH]c2ccc(Cl)cc2c1Cc1ccccc1` was run?
A: 6.03

Q: `NC(=O)C1CCCc2c1[nH]c1ccc(Cl)cc21` (configuration not stated) was tested. Which pIC50 (HEK-293T) did it give?
A: 4.29

Q: What about the pIC50 (NCI-H460) of the same compound?
A: 4.32

Q: What about the inhibition [1] of the same compound?
A: 84%

Q: And the pIC50 (HT-29)?
A: < 4.00

Q: And the pIC50 (HUVEC)?
A: 4.82

Q: What about the pIC50 (HepG2) of the same compound?
A: 4.36

Q: And the pIC50 (A549)?
A: 4.54

Q: And the pIC50 (K562)?
A: 4.22

Q: And the pIC50 (MCF7)?
A: 4.43

Q: And the pIC50 (HCT-116)?
A: 4.43
